Assay results reported in ChEMBL document CHEMBL1177674, “2-acylamino-4,6-diphenylpyridine derivatives as novel GPR54 antagonists with good brain exposure and in vivo efficacy for plasma LH level in male rats” (Bioorg Med Chem, 2010).

Legend:
Caco-2 = assay: Ratio of permeability from basolateral to apical side to apical to basolateral side of human Caco-2 cells; assay type: ADME, cell-based
How it was run: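 Caco-2 monolayers were grown to confluence on collagen-coated polycarbonate Transwell membranes. Assay buffer was HBSS with 10 mmol/L HEPES, 15 mmol/L glucose and 1% BSA, pH 7.3–7.5. Compound was dosed apically or basolaterally at 37 °C, 5% CO2. Receivers were sampled at 1 and 2 h and donors at 2 h, in duplicate. A cell-free membrane corrected for nonspecific binding. The B-to-A/A-to-B ratio was derived.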

[1] = Lipophilicity, log D at pH 7.4; assay type: physicochemical; conditions: buffer
KiSS-1 receptor [2] = target: T1, KiSS-1 receptor (Homo sapiens, UniProt Q969F8); assay: Displacement of [125I]metastin from human GPR54 receptor expressed in CHO cells; assay type: cell-based
How it was run: (§1)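 Membranes came from CHO cells stably expressing human or rat GPR54. They were incubated with 135 pM 125I-metastin (40–54) plus compound for 60 min at 25 °C, in Tris binding buffer pH 7.4 with protease inhibitors and 1 mg/ml BSA. Samples were filtered through PEI-pretreated GF/C filters, buffer-washed, and the bound radioactivity was counted.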

KiSS-1 receptor [3] = target: KiSS-1 receptor (Rattus norvegicus, UniProt Q924U1); assay: Displacement of [125I]metastin from rat GPR54 receptor expressed in CHO cells; assay type: cell-based; how it was run: as §1
Rattus norvegicus = assay: Decrease in leutinizing hormone level in castrated Wistar rat plasma at 0.22 mg/kg, iv for 5 times with 10 mins interval measured after 60 mins postdose by radioimmunoassay; assay type: functional; parameters: scale not given: the % may be the effect or the level left
How it was run: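 Male Wistar rats, 11 weeks old, were castrated 7 days before testing. Compound was suspended at […] in 20% DMSO-40% PEG400. It was given at 0.22 mg/kg (0.8 ml/kg) via jugular catheter five times at 10 min intervals, for 1.1 mg/kg total. Vehicle served as control; n = 8 per group. Blood was drawn before dosing and at 25–180 min, then aprotinin–EDTA plasma was prepared. Values are means SE of eight.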

KiSS-1 receptor [4] = target: T1, KiSS-1 receptor; assay: Antagonist activity at human GPR54 receptor assessed as inhibition of metastin-induced calcium mobilization; assay type: functional
How it was run: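 Cells in MEM with 10% dFBS, penicillin and streptomycin, plated at 30,000 cells/well and cultured overnight. Loaded 60 min at 37 °C in Hepes-buffered saline (pH 7.4) containing 0.1% BSA, Fluo-3AM, 1.25 mM probenecid and 0.04% Pluronic F-127. Washed at 37 °C in the same buffer with BSA and probenecid. Ca²⁺ mobilization read on FLIPR.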

Sequence of KiSS-1 receptor (Rattus norvegicus, UniProt Q924U1) (Q924U1 whole entry): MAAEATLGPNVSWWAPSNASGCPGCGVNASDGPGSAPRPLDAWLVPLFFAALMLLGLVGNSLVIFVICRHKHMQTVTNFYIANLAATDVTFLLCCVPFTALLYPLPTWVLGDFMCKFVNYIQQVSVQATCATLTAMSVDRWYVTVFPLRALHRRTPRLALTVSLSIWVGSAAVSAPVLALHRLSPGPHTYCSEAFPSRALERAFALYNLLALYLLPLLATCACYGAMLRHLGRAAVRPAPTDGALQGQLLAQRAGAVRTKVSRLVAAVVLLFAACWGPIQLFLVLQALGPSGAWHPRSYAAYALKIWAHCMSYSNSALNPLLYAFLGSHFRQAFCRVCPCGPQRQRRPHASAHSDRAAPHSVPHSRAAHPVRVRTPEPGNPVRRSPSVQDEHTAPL
T1 sequence (Q969F8 whole entry): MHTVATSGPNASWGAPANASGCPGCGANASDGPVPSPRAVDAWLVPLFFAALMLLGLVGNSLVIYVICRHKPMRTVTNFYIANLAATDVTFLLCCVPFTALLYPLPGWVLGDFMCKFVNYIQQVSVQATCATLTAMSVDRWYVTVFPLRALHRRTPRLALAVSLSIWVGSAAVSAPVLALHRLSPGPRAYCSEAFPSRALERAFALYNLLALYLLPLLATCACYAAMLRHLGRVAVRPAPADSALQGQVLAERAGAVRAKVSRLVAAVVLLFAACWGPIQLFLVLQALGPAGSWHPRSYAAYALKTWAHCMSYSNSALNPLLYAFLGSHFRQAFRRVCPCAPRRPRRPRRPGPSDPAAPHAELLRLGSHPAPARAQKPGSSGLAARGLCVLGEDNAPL

Row | SMILES | logD [1] | IC50 (KiSS-1 receptor [2]) [nM] | also measured
1 | N#Cc1c(-c2cccc(NC(=O)CCN)c2)cc(-c2ccc(F)cc2O)nc1NC(=O)c1cccs1 | 2.14 | – | Ratio (Caco-2): 49
2 | CN(C)CCC(=O)Nc1cccc(-c2cc(-c3ccc(F)cc3O)nc(NC(=O)c3ccco3)c2C#N)c1 | 2.95 | 10 | Ratio (Caco-2): 4.3; IC50 (KiSS-1 receptor [3]): 47 nM
3 | CCN(CC)CCC(=O)Nc1cccc(-c2cc(-c3ccc(F)cc3O)nc(NC(=O)c3ccco3)c2C#N)c1 | – | 16 | –
4 | N#Cc1c(-c2cccc(NC(=O)C[C@@H]3CCCN3)c2)cc(-c2ccc(F)cc2O)nc1NC(=O)c1ccco1 | 2.29 | 7.9 | IC50 (KiSS-1 receptor [3]): 26 nM
5 | N#Cc1c(-c2cccc(NC(=O)C[C@H]3CCCN3)c2)cc(-c2ccc(F)cc2O)nc1NC(=O)c1ccco1 | 2.13 | 10 | IC50 (KiSS-1 receptor [3]): 38 nM
6 | CCN(CC)CC(=O)Nc1cccc(-c2cc(-c3ccc(F)cc3O)nc(NC(=O)c3ccco3)c2C#N)c1 | – | 30 | –
7 | CN(C)CCNC(=O)c1cccc(-c2cc(-c3ccc(F)cc3O)nc(NC(=O)c3ccco3)c2C#N)c1 | – | 20 | –
8 | N#Cc1c(-c2cccc(NC(=O)CN)c2)cc(-c2ccc(F)cc2O)nc1NC(=O)c1ccco1 | – | 4.1 | –
9 | CN(C)CCN(C)c1cccc(-c2cc(-c3ccc(F)cc3O)nc(NC(=O)c3ccco3)c2C#N)c1 | – | 30 | –
10 | CCN1CCN(c2cccc(-c3cc(-c4ccc(F)cc4O)nc(NC(=O)c4ccco4)c3C#N)c2)CC1 | 4.1 | 11 | Ratio (Caco-2): 1; IC50 (KiSS-1 receptor [3]): 47 nM
11 | CCN1CCN(Cc2cccc(-c3cc(-c4ccc(F)cc4O)nc(NC(=O)c4ccco4)c3C#N)c2)CC1 | – | 20 | –
12 | N#Cc1c(-c2cccc(N3CCNCC3)c2)cc(-c2ccc(F)cc2O)nc1NC(=O)c1ccco1 | 2.72 | 3.6 | Ratio (Caco-2): 1.2; Activity (Rattus norvegicus): 32%; IC50 (KiSS-1 receptor [4]): 930 nM; IC50 (KiSS-1 receptor [3]): 15 nM
13 | N#Cc1c(-c2cccc(N3CCCNCC3)c2)cc(-c2ccc(F)cc2O)nc1NC(=O)c1ccco1 | – | 7.3 | –
14 | N#Cc1c(-c2cccc(CN3CCCNCC3)c2)cc(-c2ccc(F)cc2O)nc1NC(=O)c1ccco1 | – | 25 | –
15 | CCNC(C)CC(=O)Nc1cccc(-c2cc(-c3ccc(F)cc3O)nc(NC(=O)c3ccco3)c2C#N)c1 (racemic) | – | 10 | –
16 | CC(C)NC(C)CC(=O)Nc1cccc(-c2cc(-c3ccc(F)cc3O)nc(NC(=O)c3ccco3)c2C#N)c1 (racemic) | – | 9.7 | –
17 | CC(CC(=O)Nc1cccc(-c2cc(-c3ccc(F)cc3O)nc(NC(=O)c3ccco3)c2C#N)c1)N(C)C (racemic) | – | 18 | –
18 | CCN(CC)C(C)CC(=O)Nc1cccc(-c2cc(-c3ccc(F)cc3O)nc(NC(=O)c3ccco3)c2C#N)c1 (racemic) | – | 17 | –
19 | N#Cc1c(-c2cccc(NC(=O)CC3CCCCN3)c2)cc(-c2ccc(F)cc2O)nc1NC(=O)c1ccco1 (racemic) | – | 14 | –
20 | CCC(CC(=O)Nc1cccc(-c2cc(-c3ccc(F)cc3O)nc(NC(=O)c3ccco3)c2C#N)c1)N(CC)CC (racemic) | – | 22 | –

Continued by falling IC50 (KiSS-1 receptor [2]), values first:

Row | logD [1] | IC50 (KiSS-1 receptor [2]) [nM] | SMILES | also measured
21 | 3.07 | 180 | CN(C)CC(=O)Nc1cccc(-c2cc(-c3ccccc3O)nc(NC(=O)c3cccs3)c2C#N)c1 | Ratio (Caco-2): 1
22 | – | 18 | CN1CCC[C@H]1CC(=O)Nc1cccc(-c2cc(-c3ccc(F)cc3O)nc(NC(=O)c3ccco3)c2C#N)c1 | –
23 | – | 18 | CN1CCN(Cc2cccc(-c3cc(-c4ccc(F)cc4O)nc(NC(=O)c4ccco4)c3C#N)c2)CC1 | –
24 | – | 16 | N#Cc1c(-c2cccc(NC(=O)[C@H]3CCCN3)c2)cc(-c2ccc(F)cc2O)nc1NC(=O)c1ccco1 | –
25 | – | 15 | N#Cc1c(-c2cccc(NC(=O)CN3CCCC3)c2)cc(-c2ccc(F)cc2O)nc1NC(=O)c1ccco1 | –
26 | – | 15 | CN1CCN(c2cccc(-c3cc(-c4ccc(F)cc4O)nc(NC(=O)c4ccco4)c3C#N)c2)CC1 | –
27 | 3.31 | 12 | CN(C)CC(=O)Nc1cccc(-c2cc(-c3ccc(F)cc3O)nc(NC(=O)c3ccco3)c2C#N)c1 | Ratio (Caco-2): 1.4; IC50 (KiSS-1 receptor [3]): 130 nM
28 | – | 10 | CCN(C)CCC(=O)Nc1cccc(-c2cc(-c3ccc(F)cc3O)nc(NC(=O)c3ccco3)c2C#N)c1 | –
29 | – | 9.7 | N#Cc1c(-c2cccc(CN3CCNCC3)c2)cc(-c2ccc(F)cc2O)nc1NC(=O)c1ccco1 | –
30 | 2.66 | 8.4 | CNCC(=O)Nc1cccc(-c2cc(-c3ccc(F)cc3O)nc(NC(=O)c3ccco3)c2C#N)c1 | IC50 (KiSS-1 receptor [3]): 26 nM
31 | – | 8 | CCNC(CC)CC(=O)Nc1cccc(-c2cc(-c3ccc(F)cc3O)nc(NC(=O)c3ccco3)c2C#N)c1 (racemic) | –
32 | 2.13 | 4.6 | CNCCC(=O)Nc1cccc(-c2cc(-c3ccc(F)cc3O)nc(NC(=O)c3ccco3)c2C#N)c1 | IC50 (KiSS-1 receptor [3]): 20 nM
